Screens from PubChem BioAssay.
NR3A LBD binder = NR3A (human) ligand-binding domain modulation; NR3A LBD differential scanning fluorimetry, Tm shift; 0% = protein alone, 100% = glycine-bound protein; Tm shift relative to glycine control, % at 25 µM; 2.5% of 340,000 active; AID 1259313;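 active means melting temperature shift of at least 10% of the positive control shift, at one fixed dose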
UPR CHOP act = activators of apoptotic arm of unfolded protein response (CHOP); CHO-CHOP luciferase reporter, UPR activation, luminescence; percent of tunicamycin response over DMSO baseline; activation, % at 10 µM; 0.34% of 330,000 active; AID 449763;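 active means at 10 µM dose, activation of 40% or more, normalized to positive control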;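 further: 100% = tunicamycin at 10 µg/mL and 0% = DMSO alone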
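System: CHO-CHOP luciferase reporter cell line | Buffer or medium: F12 medium containing 10% fetal bovine serum | Doses: One dose, 10 µM in 0.5% DMSO | Times: 6 h compound exposure at 37 °C after overnight seeding | Signal: Luciferase luminescence | Read-out: % activation vs tunicamycin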
MPTP block = blocks calcium-induced mitochondrial swelling. isolated mouse mitochondria, Ca2+ swelling absorbance, 30 min. inhibition, % at 10 µM. 1.4% of 360,000 active. AID 602449;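 active means inhibition of 50% or more, scaled per plate between neutral and stimulator controls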;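 further: 0% = DMSO wells given calcium and 100% = 1 mM EGTA wells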
aDG glyco up = increases alpha dystroglycan glycosylation; Pro5-aDG cells, alpha-DG glycosylation AlphaScreen (IIH6); 0% Pro5, 100% B10-LARGE cell signal; activation, % at 10 µM; 0.22% of 360,000 active; AID 624168;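 active means activation of at least 8% versus controls, or a plate z-score of at least 8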;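 further: Pro5 are CHO cells carrying HIG-tagged alpha-DG that lacks glycosylation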
XBP1 UPR activ = adaptive UPR (XBP1) activation | CHO-XBP1 luciferase reporter, IRE1-XBP1 UPR activation, luminescence; percent of tunicamycin response, DMSO as zero | activation, % at 20 µM | 0.33% of 330,000 active | AID 463104;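 active means versus positive control, 20 µM dose yields 30% or more activation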;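 further: 100% = tunicamycin at 10 µg/mL and 0% = DMSO only wells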
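Assay system: IRE1-XBP1 luciferase reporter CHO line. Input: 1000 cells/well. Buffer or medium: F12 with 10% serum. Doses: 20 µM, 1% DMSO. Times: overnight seeding at 37 °C, 6 h compound treatment at 37 °C. Technique: Steady-Glo luciferase glow luminescence, 10 min after reagent addition.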
CHOP inh = CHOP inhibition in unfolded protein response; 3.8% of 220,000 active; inhibition, % at 10 µM; AID 2732; CHO-K1 CHOP-promoter luciferase, tunicamycin-induced, 15-18 h;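 active means compounds that reduced the stress-induced luciferase reporter signal by more than about 70% of percent inhibition, limit read from the data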;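 further: 0% = tunicamycin plus vehicle and 100% = wells without tunicamycin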
aDG conf = alpha-DG glycosylation activation, confirmation. activation, % at 10 µM (by protocol). 17% of 600 active. AID 651671. shares compounds with aDG glyco up. Pro5-aDG cells, IIH6 AlphaLISA; scaled to LARGE-overexpressing B10 cells as 100%;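 active means activation of at least 7% in one or more replicates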;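 further: cells exposed to compound for two days before detection; 0% = DMSO-treated Pro5 cells and 100% = DMSO-treated B10-LARGE cells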
Starred values were filed as active, the others as inactive; . = no result given. The list is not random: actives were taken first. Their share in the collection is about 5.6%.

SMILES	NR3A LBD binder	UPR CHOP act	MPTP block	aDG glyco up	XBP1 UPR activ	CHOP inh	aDG conf
COc1ccc([C@H]2CC(=O)C[C@@H](CCn3cc(-c4ccccn4)nn3)O2)cc1	.	.	-0.2	0.1	.	.	.
O=C(CNc1cccc([N+](=O)[O-])c1)N/N=C/c1ccc([N+](=O)[O-])o1	-4.5	1.1	-0.3	18.9*	-2.4	-12.3	4.7*
CC1CCCN(CCCNC(=O)c2nn(C)c3c2CSc2ccccc2-3)C1 (stereo unspecified)	-1.2	1.2	-2.3	6.3*	0.3	.	9.0*
CCOC(=O)C(/C(N)=N/C(=O)Nc1ccccc1)=C(\C)O	2.2	2.7	-0.4	2.9*	-1.8	20.7	-0.6
CC(C)NC(=O)CN1CCN(C(=O)c2ccc3oc(CCCc4ccccc4)nc3c2)CC1	2.5	4.1	0.5	-0.2	-1.2	.	.
CC(C)c1ccc(NC(=O)C(c2ccc3c(c2)OCO3)N2CCCCC2)cc1 (stereo unspecified)	-2.7	4.1	6.6	0.0	-3.2	42.0	.
CN1CCc2c(sc(NC(=O)c3ccc(S(=O)(=O)N4CCCC4)cc3)c2C(N)=O)C1	-1.1	-0.2	0.3	13.7*	-4.5	.	1.8
COc1cccc(NC(=O)c2nc3nc(C)cc(C(F)F)n3n2)c1	0.5	0.4	-0.5	0.1	-1.1	19.2	.
CCCCCOc1ccc(/C(C)=N/NC2=NCCN2)cc1	-1.4	2.5	49.4	1.6*	3.0	.	8.6*
COc1ccc(NC(=O)CSc2n[nH]c(C)c2[N+](=O)[O-])cc1	0.8	-0.9	0.7	-0.1	-1.1	-20.8	.
CCc1ccccc1NC(=O)CSc1nc2ccccc2nc1N1CCOCC1	0.5	-0.8	-0.1	12.9*	-3.4	.	-0.9
Cn1cc(S(=O)(=O)N2CCNCC2)cc1C(N)=O	0.1	0.8	-1.0	0.0	-0.3	.	.
O=C(/C=C/c1ccc2c(c1)OCO2)N1CCN(c2ccc(Cl)cc2)CC1	1.8	1.1	0.7	15.0*	-3.1	9.7	1.1
Cc1nnc(SCC(=O)NC2CCCc3ccccc32)n1-c1ccccc1 (stereo unspecified)	-2.2	-0.3	4.0	7.0*	-0.1	7.3	0.9
Cc1ccc(-c2nnc(-c3cccc(Br)c3)o2)cc1	0.1	8.8	-1.9	0.2	-0.2	5.2	.
CO/N=C\CC(=O)Nc1ccc(Cl)cc1Cl	-1.9	0.3	0.2	-0.3	0.7	21.1	.
Cc1ccc(N(Cc2cc3ccc(C)cc3[nH]c2=O)C(=O)c2ccco2)c(C)c1	-2.1	-0.3	1.9	2.4*	0.1	31.0	0.7
CCN=C1SC(C(=O)Nc2cccc(Cl)c2)CC(=O)N1CC (stereo unspecified)	-1.7	-1.5	0.0	-0.3	-0.6	-8.9	.
Clc1ccc(-c2nc3c4ccccc4ccn3c2CC2CCCCC2)cc1	.	.	-0.6	21.5*	.	.	3.4
COc1ccccc1NC(=O)Nc1nc(C(N)Cc2ccccc2)cs1 (stereo unspecified)	.	.	5.2	7.4*	.	.	6.9*
O=C(OCc1ccccc1)N1CCC2CC1c1cc(N3CCCCC3)ccc12 (stereo unspecified)	-1.7	.	-0.3	5.9*	.	.	-1.1
CCCCCN1CC(=O)N2C(C)c3[nH]c4ccccc4c3C[C@H]2C1=O (stereo partly specified)	-2.2	-1.6	1.5	0.2	-7.0	.	.
COc1ccc2nc(C)cc(SCC(=O)N/N=C/c3ccc(O)c(O)c3)c2c1	-10.7	0.4	1.2	-0.1	6.3	-34.7	.
CC(C)n1cc(CN2CCCC(C(=O)Nc3cccc(-c4cc5ccccc5[nH]4)c3)C2)cn1 (stereo unspecified)	-4.9	5.1	3.4	8.8*	4.6	.	5.3*
CCC(C)Nc1nc(-c2c[nH]c3ccccc23)cs1 (stereo unspecified)	0.4	1.5	-0.8	7.7*	1.8	.	6.9*
SMILES	NR3A LBD binder	UPR CHOP act	MPTP block	aDG glyco up	XBP1 UPR activ	CHOP inh	aDG conf
N#Cc1ccccc1Cn1c(=O)n(-c2ccc(CC(=O)NCc3ccco3)cc2)c(=O)c2sccc21	-1.9	-0.3	1.2	10.2*	-3.3	51.2	0.1
Clc1ccc(CNCCCSc2ncccn2)cc1Cl	0.8	0.5	1.3	2.4*	-4.8	.	-0.1
O=C(O)c1ccc(Br)cn1	-1.4	0.4	-0.2	-0.1	0.1	3.9	.
CCC(C(=O)NCc1ccco1)N(C(=O)CNS(=O)(=O)c1ccc(F)cc1)c1ccccc1F (stereo unspecified)	-0.6	-1.4	-0.8	3.5*	-2.0	.	-0.5
COc1ccccc1CNCC(O)(c1ccc(F)cc1)c1ccc(F)cc1	0.2	-0.3	0.9	0.1	-1.0	.	.
COc1cc(/C=C2\S/C(=N/S(=O)(=O)c3ccccc3)NC2=O)c([N+](=O)[O-])cc1OC	-2.7	-0.4	-1.0	-0.1	0.5	23.4	.
Cc1ccccc1OCC(=O)N/N=C/c1ccc([N+](=O)[O-])o1	0.2	2.7	6.2	7.9*	0.8	-37.8	3.3
COC(CNC(=O)c1ccc2c(=O)n(Cc3ccc4c(c3)OCO4)c(=S)[nH]c2c1)OC	-1.1	0.2	0.2	0.1	5.1	.	.
C=CCn1c(N)c(C(=O)OC(C)(C)C)c2nc3ccccc3nc21	8.8	1.0	-2.1	-0.2	1.0	-4.2	.
COc1cc([N+](=O)[O-])ccc1NC(=O)NCC1CCN(Cc2ccc(Cl)cc2)CC1	-2.3	1.2	0.6	3.3*	-1.6	.	1.1
Cc1ccc(OCCSc2nc3ccccc3n2CC(=O)O)cc1C	-0.9	0.4	-0.4	-0.1	-1.1	.	.
Cc1cc(C)cc(C(=O)OCC(=O)NCc2ccco2)c1	-0.8	-2.5	-1.0	-0.1	2.5	.	.
O=C(O)c1cn(Cc2ccccc2)nc1-c1cccnc1	-2.1	-2.0	-3.1	0.0	-0.9	-13.1	.
O=C(Cn1cnc2c(oc3ccccc32)c1=O)NCc1ccccc1	0.6	2.6	-0.8	0.0	-4.2	-6.8	.
Cc1nn(-c2ccccc2)c2sc(C(=O)NC3CCCCC3)cc12	0.8	-0.7	12.7	0.3	5.9	42.8	.
O=C(COc1ccc2c3c(c(=O)oc2c1)CCCC3)NCc1cccnc1	-1.1	-2.3	0.6	7.0*	-4.9	.	0.4
Nc1ccc(Br)c2c1C(=O)c1ccccc1C2=O	-3.2	-0.2	.	.	4.3	44.3	.
COc1ccc(NC(=O)CN2C(=O)NC(C)(c3ccccc3)C2=O)c(OC)c1 (stereo unspecified)	-4.7	-1.6	-2.1	0.0	1.7	.	.
